Measured values as given in ChEMBL document CHEMBL4033797, “Discovery of [ cis-3-({(5 R)-5-[(7-Fluoro-1,1-dimethyl-2,3-dihydro-1 H-inden-5-yl)carbamoyl]-2-methoxy-7,8-dihydro-1,6-naphthyridin-6(5 H)-yl}carbonyl)cyclobutyl]acetic Acid (TAK-828F) as a Potent, Selective, and Orally Available Novel Retinoic Acid Receptor-Related Orphan Receptor γt Inverse …” (J Med Chem, 2018).
pIC50: −log10 of the molar value. Activity calls are given as the source filed them. No cut-off for these calls is given here.

Columns and labels:
[1] = Lipophilicity, log D of the compound at pH 7.4; type: physicochemical; details: buffer
[2] = Oral bioavailability in mouse at 1 mg/kg administered via cassette dosing; type: ADME, organism-based; details: in vivo
How it was run: (§1)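 Mice received a single oral 1 mg/kg dose in cassette format. Plasma was sampled over 8 h for Cmax, Tmax, AUC0–8h, MRT and oral bioavailability (F). Values are means of three determinations.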

[3] = AUC (0 to 8 hrs) in mouse at 1 mg/kg, po administered via cassette dosing; type: ADME, organism-based; parameters: time < 8 hr, dose 1 mg/kg, route oral; details: in vivo; how it was run: as §1
Mus musculus [4] = experiment: In vivo inverse agonist activity at RORgammat in po dosed C57BL/6 mouse assessed as inhibition of IL-23-induced IL-17A cytokine expression; type: functional
Mus musculus [5] = experiment: In vivo inverse agonist activity at RORgammat in po dosed C57BL/6 mouse assessed as inhibition of IL-23-induced IL-17A expression administered as bid; type: functional, organism-based
How it was run: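 Mice were dosed orally twice daily at 0.3, 1 and 3 mg/kg. IL-17A expression induced by IL-23 was then measured, and an effective dose was derived from the dose–response.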

[6] = Cmax in mouse at 1 mg/kg, po administered via cassette dosing; type: ADME, organism-based; parameters: dose 1 mg/kg, route oral; details: in vivo; how it was run: as §1
Mus musculus [7] = experiment: (§2) Anti-inflammatory activity against MOG (35 to 55 residues)-induced EAE C57BL/6 mouse model assessed as inhibition of development of clinical symptoms at 3 mg/kg, administered bid via oral gavage measured after 28 days post Mycobacterium tuberculosis H37Ra/ MOG (35 to 55 residues)/pertussis toxin immunization; type: functional; details: C57BL/6, po, 672 h
How it was run: (§3)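 Mice immunized with MOG peptide received oral drug in 0.5% methylcellulose vehicle bid for 28 days. EAE clinical score was recorded from day 0 to day 28, along with cumulative clinical score. Groups were 12 MOG-immunized mice per group plus 4 healthy controls, reported as mean ± S.E. Comparison was against vehicle-treated immunized controls by one-tailed Shirley-Williams test (p<0.025).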

[8] = target: T1, Nuclear receptor ROR-alpha (Homo sapiens, UniProt P35398); experiment: Inverse agonist activity at human RORalpha expressed in human Jurkat cells assessed as inhibition of transcriptional activity after 10 mins by human IL-17 ROR response element driven-bright-glo luciferase reporter gene assay; type: cell-based
T1 sequence (P35398 whole entry): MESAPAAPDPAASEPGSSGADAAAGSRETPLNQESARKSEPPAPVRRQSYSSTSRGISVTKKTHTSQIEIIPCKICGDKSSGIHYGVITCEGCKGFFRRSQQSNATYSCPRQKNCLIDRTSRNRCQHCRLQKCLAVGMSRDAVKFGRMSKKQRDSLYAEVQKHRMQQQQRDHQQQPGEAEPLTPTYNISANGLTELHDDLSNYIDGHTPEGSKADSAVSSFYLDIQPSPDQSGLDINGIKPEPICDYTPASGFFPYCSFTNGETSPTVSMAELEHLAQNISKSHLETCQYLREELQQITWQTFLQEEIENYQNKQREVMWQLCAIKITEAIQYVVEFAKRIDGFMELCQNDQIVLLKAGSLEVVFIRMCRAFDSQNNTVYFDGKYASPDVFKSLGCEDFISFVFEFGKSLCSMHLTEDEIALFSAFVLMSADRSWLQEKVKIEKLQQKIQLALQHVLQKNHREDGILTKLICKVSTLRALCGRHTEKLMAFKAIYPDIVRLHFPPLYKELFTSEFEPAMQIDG
How it was run: (§4)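 Cell-based reporter assay in human Jurkat cells carrying human RORα or RORβ. Inhibition of transcriptional activity was read as luciferase activity and reported as IC50.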

[9] = MRT in mouse at 1 mg/kg, po administered via cassette dosing; type: ADME, organism-based; details: in vivo; how it was run: as §1
[10] = Tmax in mouse at 1 mg/kg, po administered via cassette dosing; type: ADME, organism-based; details: in vivo; how it was run: as §1
Mus musculus [11] = experiment: Anti-inflammatory activity in activated T cell transfer po dosed mouse colitis model; type: functional, organism-based
Mus musculus [12] = experiment: as §2, with “at 1” for “at 3”; type: functional; details: C57BL/6, po, 672 h; how it was run: as §3
Mus musculus [13] = experiment: Anti-inflammatory activity against IL-23 induced po dosed mouse psoriasis model; type: functional, organism-based
[14] = target: T2, Nuclear receptor ROR-beta (Homo sapiens, UniProt Q92753); experiment: Inverse agonist activity at human RORbeta expressed in human Jurkat cells assessed as inhibition of transcriptional activity after 10 mins by human IL-17 ROR response element driven-bright-glo luciferase reporter gene assay; type: cell-based; how it was run: as §4
T2 sequence (Q92753 whole entry): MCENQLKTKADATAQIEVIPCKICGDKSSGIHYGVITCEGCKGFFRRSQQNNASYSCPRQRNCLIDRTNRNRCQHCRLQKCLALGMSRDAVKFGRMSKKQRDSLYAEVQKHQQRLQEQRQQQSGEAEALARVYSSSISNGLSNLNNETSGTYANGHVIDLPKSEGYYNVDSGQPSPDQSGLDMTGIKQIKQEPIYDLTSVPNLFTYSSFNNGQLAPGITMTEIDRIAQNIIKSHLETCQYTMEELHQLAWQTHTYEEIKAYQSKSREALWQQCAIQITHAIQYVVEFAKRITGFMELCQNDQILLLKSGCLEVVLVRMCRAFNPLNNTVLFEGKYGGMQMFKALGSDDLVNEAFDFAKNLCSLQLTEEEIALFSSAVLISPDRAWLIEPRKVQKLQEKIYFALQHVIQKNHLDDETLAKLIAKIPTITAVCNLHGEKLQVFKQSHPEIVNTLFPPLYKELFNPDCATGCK

Row | SMILES | logD [1] | bioavailability [2] [%] | AUC(0-t) at 8 h [3] [ng·h/mL] | further results
1 | COCC(C)(C)c1c(F)cc(NC(=O)[C@H]2c3ccc(OC)cc3CCN2C(=O)CCCC(=O)O)cc1F | 3.16 | 78 | 389 | –
2 | COc1ccc2c(n1)CCN(C(=O)C[C@H]1C[C@H](C(=O)O)C1)[C@H]2C(=O)Nc1cc(F)c2c(c1)CCC2(C)C | 3.49 | – | – | –
3 | COc1ccc2c(n1)CCN(C(=O)N1CC(CC(=O)O)C1)[C@H]2C(=O)Nc1cc(F)c2c(c1)CCC2(C)C | 3.42 | – | – | –
4 | COc1ccc2c(c1)CCN(C(=O)CCCC(=O)O)[C@H]2C(=O)Nc1cc(F)c2c(c1)CCC2(C)C | 3.37 | 91 | 3440 | inhibition (Mus musculus [4]): Dose-dependent effect
5 | COc1ccc2c(n1)CCN(C(=O)C[C@H]1C[C@@H](C(=O)O)C1)[C@H]2C(=O)Nc1cc(F)c2c(c1)CCC2(C)C | 3.51 | – | – | –
6 | COc1ccc2c(n1)CCN(C(=O)[C@H]1C[C@@H](C(=O)O)C1)[C@H]2C(=O)Nc1cc(F)c2c(c1)CCC2(C)C | 3.39 | – | – | –
7 | COc1ccc2c(n1)CCN(C(=O)[C@H]1C[C@H](C(=O)O)C1)[C@H]2C(=O)Nc1cc(F)c2c(c1)CCC2(C)C | 3.46 | – | – | –
8 | COc1ccc2c(n1)CCN(C(=O)CCCC(=O)O)[C@H]2C(=O)Nc1cc(F)c([Si](C)(C)C)c(F)c1 | 4.04 | 51 | 2880 | –
9 | COc1ccc2c(c1)CCN(C(=O)CCCC(=O)O)[C@H]2C(=O)Nc1cc(F)c(C(C)(C)C)c(F)c1 | 3.77 | 62 | 2840 | –
10 | COc1ccc2c(n1)CCN(C(=O)C1CN(CC(=O)O)C1)[C@H]2C(=O)Nc1cc(F)c2c(c1)CCC2(C)C | 3.39 | – | – | –
11 | COc1ccc2c(n1)CCN(C(=O)CCCC(=O)O)[C@H]2C(=O)Nc1cc(F)c2c(c1)CCC2(C)C | 3.39 | 58 | 2620 | inhibition (Mus musculus [4]): Dose-dependent effect
12 | COc1ccc2c(c1)CCN(C(=O)CCCC(=O)O)[C@H]2C(=O)Nc1cc(F)c([Si](C)(C)C)c(F)c1 | 3.96 | – | – | inhibition (Mus musculus [4]): Dose-dependent effect; ED80 (Mus musculus [4]; C57BL/6, po): 7.6 mg/kg
13 | COc1ccc2c(n1)CCN(C(=O)[C@H]1C[C@@H](CC(=O)O)C1)[C@H]2C(=O)Nc1cc(F)c2c(c1)CCC2(C)C | 3.53 | – | 10100 | inhibition (Mus musculus [5]): Dose-dependent effect; Cmax [6]: 1560 ng/mL; inhibition in vivo at 3 mg/kg (Mus musculus [7]): 44%; pIC50 [8]: ≤ 4.52; MRT [9]: 4.1 h; Tmax [10]: 2.3 h; Activity (Mus musculus [11]): Active; inhibition in vivo at 1 mg/kg (Mus musculus [12]): 50%; Activity (Mus musculus [13]): Active; pIC50 [14]: ≤ 4.52
14 | COc1ccc2c(n1)CCN(C(=O)[C@H]1C[C@H](CC(=O)O)C1)[C@H]2C(=O)Nc1cc(F)c2c(c1)CCC2(C)C | 3.54 | – | – | –
